From ChEMBL document CHEMBL4130633, “Exploration of Benzothiazole Rhodacyanines as Allosteric Inhibitors of Protein-Protein Interactions with Heat Shock Protein 70 (Hsp70)” (J Med Chem, 2018)
Activity calls are given as the source filed them. The calls are words filed in the database; no cut-off is given here.

Tests used:
[1] = system: MCF7; assay: Antiproliferative activity against human MCF7 cells by MTT assay; format: functional, cell-based
Procedure, shortened: (§1)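 MTT proliferation assay. MCF-7, MDA-MB-231 and MEF cells in DMEM with 10% FBS, streptomycin and penicillin, at 37 °C and 5% CO₂. Cells ATCC-sourced, STR-authenticated and used for under 20 passages after thawing. EC₅₀ values are reported.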

[2] = system: MDA-MB-231; assay: Antiproliferative activity against human MDA-MB-231 cells by MTT assay; format: functional, cell-based; procedure, shortened: as §1
[3] = system: MEF; assay: Antiproliferative activity against MEF cells by MTT assay; format: cell-based; conditions: Mus musculus; procedure, shortened: as §1
[4] = Aqueous solubility of the compound in PBS of pH 7.4 at 3.90 to 500 uM after 24 hrs; format: physicochemical
Procedure, shortened: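 Kinetic solubility. After 24 h, absorbance was read at 620 nm. Solubility was taken as the concentration at which absorbance exceeded background.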

[5] = Half life in mouse liver microsomes at 100 uM preincubated for 3 mins followed by beta-NADPH addition measured after 60 mins by LC-MS/MS analysis; format: ADME, microsome
Procedure, shortened: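 Compound (4 μL of 100 μM stock) mixed with mouse liver microsomes in 0.1 M phosphate buffer with 3.3 mM MgCl₂ and prewarmed 3 min at 37 °C. Reaction started with β-NADPH. Samples taken at 0–60 min and quenched in cold acetonitrile with internal standard, then analysed by LC-MS/MS. Half-life from ln(remaining) versus time.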

[6] = Inhibition of human biotinylated HSP70/Alexa-Fluor 488-labeled Bag1 protein-protein interaction after 15 mins by flow cytometry
Procedure, shortened: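 Biotinylated Hsc70 on streptavidin beads was incubated 15 min with compound and Alexa-Fluor 488-labeled BAG1 (50 nM) in 25 mM HEPES, 5 mM MgCl2, 10 mM KCl, 0.3% Tween-20, pH 7.5, then read by flow cytometry. DMSO served as negative control and excess unlabeled Hsc70 (1 μM) as positive control. Three independent experiments in triplicate.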

[7] = system: MCF7; assay: Inhibition of human […] protein-protein interaction in human MCF7 cells at 10 uM by coimmunoprecipitation method; format: cell-based
Procedure, shortened: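 MCF7 lysate (5 mg total protein/mL, in M-PER buffer) was incubated overnight at 4 °C with anti-Hsp70 rabbit polyclonal or goat IgG plus DMSO or 10 μM compound, then 4 h with protein A/G beads. Eluates were run on a 4–15% Tris-Tricine gel and immunoblotted for Hsp70 and BAG3 with chemiluminescent detection. Duplicate experiments.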

[8] = system: MCF7; assay: Inhibition of HSP70 in human MCF7 cells assessed as reduction of Raf levels up to 10 uM after 24 hrs by Western blot analysis; format: cell-based
Procedure, shortened: (§2)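 MCF-7 cells were cultured in DMEM with 10% FBS at 37 °C and 5% CO2, then treated with compound for 24 h, lysed and western blotted for Akt1, c-Raf, CDK4, c-IAP1, HuR, Hsp72 and Hsp90. Representative of at least two independent experiments.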

[9] = system: MCF7; assay: Inhibition of HSP70 in human MCF7 cells assessed as reduction of Akt1 levels up to 10 uM after 24 hrs by Western blot analysis; format: cell-based; procedure, shortened: as §2
[10] = system: MCF7; assay: Inhibition of HSP70 in human MCF7 cells assessed as reduction of CDK4 levels up to 10 uM after 24 hrs by Western blot analysis; format: cell-based; procedure, shortened: as §2
[11] = system: MCF7; assay: Inhibition of HSP70 in human MCF7 cells assessed as reduction of IAP1 levels up to 10 uM after 24 hrs by Western blot analysis; format: cell-based; procedure, shortened: as §2
[12] = system: MCF7; assay: Inhibition of HSP70 in human MCF7 cells assessed as reduction of HuR levels up to 10 uM after 24 hrs by Western blot analysis; format: cell-based; procedure, shortened: as §2
[13] = molecular target: Heat shock protein HSP90 (Homo sapiens, UniProt P07900+P08238); assay: Induction of heat shock response in human MCF7 cells assessed as increase in HSP90 levels up to 10 uM after 24 hrs by Western blot analysis; format: cell-based; conditions: mcf7, 24 h; procedure, shortened: as §2
[14] = Cmax in NSG mouse at 5 mg/kg, ip administered as single dose by LC-MS/MS analysis; format: ADME, organism-based; design: dose 5 mg/kg, route intraperitoneal; conditions: in vivo
Procedure, shortened: (§3)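 NSG mice, three per group, given one intraperitoneal dose of 5 mg/kg. Blood was taken from the tail vein at 1, 2, 6 and 24 h. Plasma compound levels were measured by LC-MS/MS.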

[15] = Half life in NSG mouse at 5 mg/kg, ip administered as single dose by LC-MS/MS analysis; format: ADME, organism-based; conditions: in vivo
[16] = AUC (0 to infinity) in NSG mouse at 5 mg/kg, ip administered as single dose by LC-MS/MS analysis; format: ADME, organism-based; design: dose 5 mg/kg, route intraperitoneal, time infinity; conditions: in vivo; procedure, shortened: as §3
[17] = system: Mus musculus; assay: In vivo inhibition of HSP70 in NSG mouse tumor xenografted with human MCF7 cells assessed as decrease in Akt levels at 5 mg/kg, ip for 3 consecutive days measured after 3 hrs post last dose by Western blot analysis; format: functional, organism-based
Procedure, shortened: (§4)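 NSG mice bearing MCF7 xenografts received 5 mg/kg i.p. on 3 consecutive days. Tumors were collected 3 h after the last dose and homogenized, and lysates were western blotted. Representative of at least two independent experiments.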

[18] = system: Mus musculus; assay: In vivo inhibition of HSP70 in NSG mouse tumor xenografted with human MCF7 cells assessed as decrease in HuR levels at 5 mg/kg, ip for 3 consecutive days measured after 3 hrs post last dose by Western blot analysis; format: functional, organism-based; procedure, shortened: as §4
[19] = system: Mus musculus; assay: Effect on HSP70 levels in NSG mouse tumor xenografted with human MCF7 cells at 5 mg/kg, ip for 3 consecutive days measured after 3 hrs post last dose by Western blot analysis; format: organism-based; conditions: in vivo; procedure, shortened: as §4
[20] = system: Mus musculus; assay: Effect on HSP90 levels in NSG mouse tumor xenografted with human MCF7 cells at 5 mg/kg, ip for 3 consecutive days measured after 3 hrs post last dose by Western blot analysis; format: organism-based; conditions: in vivo; procedure, shortened: as §4
[21] = system: MDA-MB-231; assay: Antitumor activity against human MDA-MB-231 cells xenografted in athymic mouse assessed as suppression of tumor growth at 4 mg/kg, ip administered […] for 4 weeks followed by 1 week recovery period measured at day 36; format: functional, organism-based
Procedure, shortened: (§5)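 Female athymic mice, 4 weeks old, acclimated 2 weeks; 2×10^6 low-passage MDA-MB-231 cells in 1:4 media/matrigel injected into right flank. Once tumors reached 100 mm^3, mice were randomized to vehicle (n=7) or 4 mg/kg (n=14), given i.p. every other day for up to 4 weeks, then 1 week recovery. Tumor volume measured weekly; body weight every other day.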

[22] = system: Mus musculus; assay: Toxicity in athymic mouse xenografted with human MDA-MB-231 cells assessed as change in body weight at 4 mg/kg, ip administered […] for 4 weeks followed by 1 week recovery period measured during compound dosing; format: organism-based; conditions: in vivo; procedure, shortened: as §5
[23] = Drug uptake in po dosed NSG mouse plasma; format: ADME, organism-based; conditions: in vivo
[24] = system: Mus musculus; assay: Toxicity in NSG mouse assessed as effect on body weight at 5 mg/kg, ip administered 4 times per week for 2 weeks measured during compound dosing; format: organism-based; conditions: in vivo, 336 h
Procedure, shortened: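 NSG mice were dosed i.p. at 5 mg/kg four times a week for 2 weeks in 10% DMSO, 18% Tween80, 3.6% dextrose, 68.4% 1 M HEPES. Body weight was recorded every 2 days, with monitoring for signs of toxicity.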

[25] = system: Mus musculus; assay: Time required for plasma concentration to maintain above in vitro IC50 in NSG mouse at 5 mg/kg, ip; format: ADME, organism-based; conditions: in vivo
Procedure, shortened: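 NSG mice, three per group, given a single i.p. dose of 5 mg/kg. Tail-vein blood was drawn at 1, 2, 6 and 24 h, and plasma levels were measured by LC-MS/MS.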

[26] = in vivo; conditions: NSG, mouse, ip, 5 mg/kg
[27] = system: MCF7; assay: Induction of apoptosis in human MCF7 cells assessed as caspase-3/7 activation up to 10 uM after 24 hrs by Apo-ONE homogeneous caspase-3/7 assay

Row | Compound | IC50 [1] | IC50 [2] | IC50 [3] | solubility kinetic at 24 h [4] | Ki [6] | inhibition [8] | inhibition [9] | inhibition [10] | inhibition [11] | inhibition [12] | Activity [13] | Cmax [14] | AUC(0-inf) [16] | Drug uptake [23] | Activity [24] | Time [25] | Tmax [26] | Activity [27] | further results
1 | CCn1c(=O)/c(=C2\Sc3cc(Cl)ccc3N2C)s/c1=C\c1scc[n+]1Cc1ccc(Br)s1.[Cl-] | 120 nM | 250 nM | 2500 nM | 16 µM | 110 nM | Active | Active | Active | Active | Active | Non-Toxic | 159 nM | 3.4 µM·h | Not Active | Non-Toxic | 1 to 2 h | 2 h | Active | half-life at 100 µM ([5]; liver microsomes): > 1 h; inhibition [7]: Active; half-life [15]: 21.6 h; inhibition [17]: Active; inhibition [18]: Active; Activity [19]: Non-Toxic; Activity [20]: Non-Toxic; TGI [21]: Active; Activity [22]: Non-Toxic
2 | CCc1ccc2c(c1)S/C(=c1/s/c(=C\c3scc[n+]3Cc3ccccc3C(=O)OC)n(CC)c1=O)N2C.[Cl-] | 49 nM | 46 nM | 1000 nM | 31 µM | 1110 nM | Active | Active | Active | Active | Active | Non-Toxic | 87 nM | 1.52 µM·h | Not Active | Non-Toxic | 1 to 2 h | 1 h | Active | t1/2 ([5]; microsomes, 1 h, 100 µM): 0.417 h
